# Data taken from ChEMBL document CHEMBL1151161, “Isolation from Eucalyptus occidentalis and identification of a new kaempferol derivative that induces apoptosis in human myeloid leukemia cells” (J Nat Prod, 2004).
# Activity calls are given as the source filed them. The rule behind the calls is not given here.
# Tests used:
# [1] = test system: HL-60; assay: Induction of apoptosis in human HL60 cells assessed as cytochrome release at 10 uM by Western blot; assay type: functional, cell-based
# Outline: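 Exponentially growing HL-60 cells were treated for 6 h. The cytosolic fraction was obtained by hypotonic sucrose-buffer swelling on ice, needle lysis, a 1000g spin, then 105 000g for 45 min at 4 °C. 50 µg cytosolic protein was run on SDS/15% PAGE and immunoblotted with anti-cytochrome c (1:250), with ECL detection.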
# [2] = test system: HL-60; assay: Cytotoxicity against human HL60 cells after 72 hrs by MTT assay; assay type: functional, cell-based; settings: HL-60, 72 h
# Outline: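 HL-60 cells kept in RPMI-1640 with 10% heat-inactivated FBS at 37 °C and 5% CO2, resuspended in fresh medium 24 h before treatment. Cells at 1×10^4/well were exposed continuously to a concentration series for 72 h at 37 °C, with final DMSO ≤0.5%. Read-out was MTT reduction at OD 570 nm as % of DMSO control. IC50 was curve-fitted for each experiment; points were triplicates.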
# [3] = test system: HL-60; assay: Induction of apoptosis in human HL60 cells assessed as morphological changes at 30 uM after 12 hrs by Hoechst 33258 staining based fluorescence microscopy; assay type: functional, cell-based
# Outline: (§1)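 HL-60 cells were treated for 12 h at 10–30 µM, with 10 µM etoposide as positive control. Cells were fixed in 3% paraformaldehyde for 10 min, then stained with 10 µg/mL Hoechst 33258 for 30 min at 37 °C. Nuclei with condensed or fragmented chromatin were scored as apoptotic, counting ≥500 cells per sample, in triplicate.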
# [4] = test system: HL-60; assay: Induction of apoptosis in human HL60 cells assessed as induction of DNA cleavage at 10 uM after 12 hrs by gel electrophoresis; assay type: functional, cell-based
# Outline: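 HL-60 cells (1×10^6) were lysed in Tris pH 8.0/EDTA/0.5% SDS with RNase A for 1 h at 37 °C, then proteinase K for 2 h at 50 °C. DNA was phenol-chloroform extracted and run on 2% agarose with ethidium bromide staining. The legend gives 24 h treatment while the text gives 12 h.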
# [5] = test system: HL-60; assay: Induction of apoptosis in human HL60 cells assessed as morphological changes after 12 hrs by Hoechst 33258 staining based fluorescence microscopy; assay type: functional, cell-based; outline: as §1
# [6] = test system: HL-60; assay: Induction of apoptosis in human HL60 cells assessed as induction of PARP1 cleavage after 24 hrs by Western blot; assay type: functional, cell-based
# Outline: (§2)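 About 7×10^5 exponentially growing HL-60 cells were treated at 37 °C for 6 or 24 h. Lysates in Hepes/NaCl/NP-40 buffer with protease inhibitors were cleared at 10 000g. 50 µg protein was run on 7.5% SDS-PAGE and probed with anti-PARP-1 (1:1000), with ECL detection. The 85 kDa fragment versus the 116 kDa intact band was the apoptosis marker.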
# [7] = test system: HL-60; assay: Induction of apoptosis in human HL60 cells at 30 uM after 12 hrs by Hoechst 33258 staining based fluorescence microscopy; assay type: functional; outline: as §1
# [8] = test system: HL-60; assay: Induction of apoptosis in human HL60 cells assessed as fold increase in caspase 8 activation at 10 uM relative to control; assay type: functional
# Outline: (§3)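 HL-60 cells were exposed for 12 h to 1–30 µM. Lysates were made in Hepes pH 7.4/DTT/CHAPS buffer and protein was measured by Bradford. About 20 µg protein was incubated at 37 °C with DEVD-pNA (caspase-3) or IETD-pNA (caspase-8). Net A405 increase was expressed as fold over untreated control, in duplicate.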
# [9] = test system: HL-60; assay: Induction of apoptosis in human HL60 cells assessed as fold increase in caspase 3 activation at 30 uM relative to control; assay type: functional; outline: as §3
# [10] = test system: HL-60; assay: Induction of apoptosis in human HL60 cells assessed as induction of PARP1 cleavage after 6 hrs by Western blot; assay type: functional, cell-based; outline: as §2
Structure (SMILES),Activity [1],IC50 [2],Activity [3],Activity [4],Activity [5],Activity [6],Activity [7],fold change (FC) [8],fold change (FC) [9],Activity [10]
COc1c(-c2ccc(O)cc2)oc2c(C)c(O)c(C)c(O)c2c1=O,Active,7.4 µM,Active,Active,Dose-dependent effect,Active,26.6%,,,
COc1ccc(-c2oc3c(C)c(O)c(C)c(O)c3c(=O)c2OC)cc1,Active,1.7 µM,Active,Active,Dose-dependent effect,Active,47.8%,3.7,1.9,Active
